Assays:
Homo sapiens [1] = test: Toxicity in healthy human assessed as occurrence of migraine at 12.5 mg, po administered as single dose relative to control; assay type: organism-based; settings: in vivo
Homo sapiens [2] = test: Toxicity in healthy human assessed as occurrence of increase in alanine aminotransferase level at 25 mg, po administered as single dose relative to control; assay type: organism-based; settings: in vivo
Homo sapiens [3] = test: Toxicity in healthy human assessed as occurrence of constipation at 1 mg, po administered as single dose relative to control; assay type: organism-based; settings: in vivo
Homo sapiens [4] = test: Toxicity in healthy human assessed as occurrence of constipation at 50 mg, po administered as single dose relative to control; assay type: organism-based; settings: in vivo
Homo sapiens [5] = test: Toxicity in healthy human assessed as occurrence of neurological eyelid disorder at 1 mg, po administered as single dose relative to control; assay type: organism-based; settings: in vivo
Homo sapiens [6] = test: Toxicity in healthy human assessed as occurrence of neurological eyelid disorder at 75 mg, po administered as single dose relative to control; assay type: organism-based; settings: in vivo
Homo sapiens [7] = test: Toxicity in healthy human assessed as occurrence of flatulence at 1 mg, po administered as single dose relative to control; assay type: organism-based; settings: in vivo
Homo sapiens [8] = test: Toxicity in healthy human assessed as occurrence of flatulence at 50 mg, po administered as single dose relative to control; assay type: organism-based; settings: in vivo
Homo sapiens [9] = test: Toxicity in healthy human assessed as occurrence of palpitations at 50 mg, po administered as single dose relative to control; assay type: organism-based; settings: in vivo
Homo sapiens [10] = test: Toxicity in healthy human assessed as occurrence of herpes simplex at 50 mg, po administered as single dose relative to control; assay type: organism-based; settings: in vivo
[11] = Apparent oral clearance in healthy human at 75 mg, po administered as single dose coadministered with 100 mg of ritonavir; assay type: ADME, organism-based; settings: in vivo
Summary of the method: (§1)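 Healthy male volunteers, fasted. Ritonavir 100 mg given 10 h before and again together with single oral BILR 355 in PEG solution. EDTA plasma sampled predose to 144 h. LC-MS/MS assay after protein precipitation. Noncompartmental analysis, AUC by linear up/log down trapezoidal rule; Vss = CL/F·(MRTp.o. − 1/Ka).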

[12] = Apparent oral clearance in healthy human at 87.5 mg, po administered as single dose coadministered with 100 mg of ritonavir; assay type: ADME, organism-based; settings: in vivo; summary of the method: as §1
[13] = Apparent volume of distribution in terminal phase in healthy human at 50 mg, po administered as single dose coadministered with 100 mg of ritonavir; assay type: ADME, organism-based; settings: in vivo, read-out: Vz/F
Summary of the method: (§2)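 Healthy male volunteers, fasted overnight, got one oral dose of BILR 355 in PEG solution with 200 ml water. Ritonavir 100 mg was given 10 h before and again with the dose. Plasma was sampled (EDTA) from predose to 144 h and assayed by validated LC-MS/MS. Cmax and Vz/F came from noncompartmental analysis. Vss/F = CL/F·(MRTp.o. − 1/Ka), with Ka from compartmental modelling.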

[14] = Apparent volume of distribution in terminal phase in healthy human at 62.5 mg, po administered as single dose coadministered with 100 mg of ritonavir; assay type: ADME, organism-based; settings: in vivo, read-out: Vz/F; summary of the method: as §2
[15] = Apparent volume of distribution at steady state in healthy human at 5 mg, po administered as single dose coadministered with 100 mg of ritonavir; assay type: ADME, organism-based; settings: in vivo, read-out: Vss/F; summary of the method: as §2
[16] = Apparent volume of distribution at steady state in healthy human at 12.5 mg, po administered as single dose coadministered with 100 mg of ritonavir; assay type: ADME, organism-based; settings: in vivo, read-out: Vss/F; summary of the method: as §1
[17] = Renal clearance in healthy human at 37.5 mg, po administered as single dose coadministered with 100 mg of ritonavir by high-pressure liquid chromatography-tandem mass spectrometry/mass spectrometry method; assay type: ADME, organism-based, Kidney; settings: in vivo, read-out: CL_renal (converted)
[18] = Drug excretion in healthy human urine assessed as unchanged drug at 62.5 mg, po administered as single dose coadministered with 100 mg of ritonavir by high-pressure liquid chromatography-tandem mass spectrometry/mass spectrometry method; assay type: ADME, organism-based; settings: read-out: Drug uptake
Summary of the method: (§3)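 Ritonavir 100 mg was given 10 h before and with one oral dose of BILR 355 in PEG solution. Urine was collected by weight as predose blank, then 0-6, 6-24 and 24-72 h, stored at −20°C and assayed by LC-MS/MS. fe = unchanged drug excreted (Ae) as a percentage of dose. Line 50: high-fat breakfast 30 min before dosing.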

[19] = Drug excretion in healthy human urine assessed as unchanged drug at 75 mg, po administered as single dose coadministered with 100 mg of ritonavir by high-pressure liquid chromatography-tandem mass spectrometry/mass spectrometry method; assay type: ADME, organism-based; settings: read-out: Drug uptake; summary of the method: as §3
Homo sapiens [20] = test: Ratio of AUC (0 to infinity) in human at 75 mg, po in presence of 100 mg of ritonavir to AUC (0 to infinity) in human at 75 mg, po; assay type: ADME, organism-based; settings: in vivo
Homo sapiens [21] = test: Toxicity in high fat fed healthy human assessed as occurrence of aphthous stomatitis at 50 mg, po administered as single dose coadministered with 100 mg of ritonavir; assay type: organism-based; settings: in vivo
Homo sapiens [22] = test: Toxicity in healthy human assessed as occurrence of maculopapular rash at 25 mg, po administered as single dose coadministered with 100 mg of ritonavir; assay type: organism-based; settings: in vivo
Homo sapiens [23] = test: Toxicity in high fat fed healthy human assessed as occurrence of maculopapular rash at 50 mg, po administered as single dose coadministered with 100 mg of ritonavir; assay type: organism-based; settings: in vivo
[24] = AUC (0 to last) in healthy human at 5 mg, po administered as single dose; assay type: ADME, organism-based; set-up: dose 5 mg, time 0 - last, route oral; settings: plasma
Summary of the method: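 Healthy male volunteers, six active plus two placebo per dose group, single oral dose in PEG solution with 200 ml water after overnight fast; breakfast 60 to 90 min post-dose. EDTA plasma sampled predose to 144 h. Assayed by validated LC-MS/MS after protein precipitation. Noncompartmental analysis, AUC by linear up/log down trapezoidal rule; Vss = CL/F·(MRTp.o. − 1/Ka).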

[25] = Tmax in healthy human at 75 mg, po administered as single dose; assay type: ADME, organism-based; settings: in vivo
[26] = Mean residence time in healthy human at 12.5 mg, po administered as single dose; assay type: ADME, organism-based; settings: in vivo
[27] = Apparent volume of distribution in terminal phase in healthy human at 12.5 mg, po administered as single dose; assay type: ADME, organism-based; settings: in vivo, read-out: Vz/F
Summary of the method: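 Single fasting oral dose of BILR 355 in PEG solution with 200 ml tap water, given to healthy males. Standard breakfast came 60-90 min after the dose. EDTA plasma was sampled predose to 144 h, stored below −18°C and assayed by LC-MS/MS after protein precipitation. Noncompartmental analysis gave Vz/F. Vss/F = CL/F·(MRTp.o. − 1/Ka), with Ka from compartmental modelling.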

[28] = Renal clearance in healthy human at 75 mg, po administered as single dose by high-pressure liquid chromatography-tandem mass spectrometry/mass spectrometry method; assay type: ADME, organism-based, Kidney; settings: in vivo, read-out: CL_renal (converted)
[29] = Cmax in healthy human at 5 mg, po administered as single dose coadministered with 100 mg of ritonavir by high-pressure liquid chromatography-tandem mass spectrometry/mass spectrometry method; assay type: ADME, organism-based; set-up: dose 5 mg, route oral; settings: in vivo; summary of the method: as §2
[30] = Half life in healthy human at 37.5 mg, po administered as single dose coadministered with 100 mg of ritonavir; assay type: ADME, organism-based; settings: in vivo
Homo sapiens [31] = test: Toxicity in healthy human assessed as occurrence of headache at 25 mg, po administered as single dose relative to control; assay type: organism-based; settings: in vivo
Homo sapiens [32] = test: Toxicity in healthy human assessed as occurrence of nausea at 12.5 mg, po administered as single dose relative to control; assay type: organism-based; settings: in vivo

CL/F [11]: 106 mL/min
CL/F [12]: 138 mL/min
Vd/F [13]: 129 L
Vd/F [14]: 118 L
Vd/F [15]: 166 L
Vd/F [16]: 153 L
CL renal [17]: 4.92 mL/min
dose excreted [18]: 5.05%
dose excreted [19]: 5.44%
Ratio (Homo sapiens [20]): 15
AUC(0-t) [24]: 13.6 ng·h/mL
Tmax [25]: 0.667 h
MRT [26]: 6.12 h
Vd/F [27]: 1430 L
CL renal [28]: 10.2 mL/min
Cmax [29]: 25.3 ng/mL
half-life [30]: 11 h
Compound: CCN1c2ncc(CCOc3cc[n+]([O-])c4ccccc34)cc2C(=O)N(C)c2cccnc21 [BILR 355]
Activity (Homo sapiens [1]): 0%
Activity (Homo sapiens [2]): 0%
Activity (Homo sapiens [3]): 0%
Activity (Homo sapiens [4]): 0%
Activity (Homo sapiens [5]): 0%
Activity (Homo sapiens [6]): 16.7%
Activity (Homo sapiens [7]): 0%
Activity (Homo sapiens [8]): 0%
Activity (Homo sapiens [9]): 0%
Activity (Homo sapiens [10]): 0%
Activity (Homo sapiens [21]): 0%
Activity (Homo sapiens [22]): 16.7%
Activity (Homo sapiens [23]): 0%
Activity (Homo sapiens [31]): 16.7%
Activity (Homo sapiens [32]): 0%

— ChEMBL document CHEMBL1629563, “Pharmacokinetic and safety evaluation of BILR 355, a second-generation nonnucleoside reverse transcriptase inhibitor, in healthy volunteers” (Antimicrob Agents Chemother, 2008)
